From ChEMBL document CHEMBL4130621, “Structure-Activity Relationship Studies with Tetrahydroquinoline Analogs as EPAC Inhibitors” (ACS Med Chem Lett, 2017)
The source made the active and inactive calls. No cut-off for these calls is given here.

Columns and labels:
[1] = molecular target: T1, Rap guanine nucleotide exchange factor 3 (Homo sapiens, UniProt O95398); test: Inhibition of recombinant human GST-tagged EPAC1 (149 to 881 residues) expressed in Escherichia coli Rosetta 2(DE3) assessed as reduction in guanine nucleotide exchange activity using BODIPY-labeled GDP loaded Rap1A by fluorescence assay
T1 sequence (O95398 whole entry): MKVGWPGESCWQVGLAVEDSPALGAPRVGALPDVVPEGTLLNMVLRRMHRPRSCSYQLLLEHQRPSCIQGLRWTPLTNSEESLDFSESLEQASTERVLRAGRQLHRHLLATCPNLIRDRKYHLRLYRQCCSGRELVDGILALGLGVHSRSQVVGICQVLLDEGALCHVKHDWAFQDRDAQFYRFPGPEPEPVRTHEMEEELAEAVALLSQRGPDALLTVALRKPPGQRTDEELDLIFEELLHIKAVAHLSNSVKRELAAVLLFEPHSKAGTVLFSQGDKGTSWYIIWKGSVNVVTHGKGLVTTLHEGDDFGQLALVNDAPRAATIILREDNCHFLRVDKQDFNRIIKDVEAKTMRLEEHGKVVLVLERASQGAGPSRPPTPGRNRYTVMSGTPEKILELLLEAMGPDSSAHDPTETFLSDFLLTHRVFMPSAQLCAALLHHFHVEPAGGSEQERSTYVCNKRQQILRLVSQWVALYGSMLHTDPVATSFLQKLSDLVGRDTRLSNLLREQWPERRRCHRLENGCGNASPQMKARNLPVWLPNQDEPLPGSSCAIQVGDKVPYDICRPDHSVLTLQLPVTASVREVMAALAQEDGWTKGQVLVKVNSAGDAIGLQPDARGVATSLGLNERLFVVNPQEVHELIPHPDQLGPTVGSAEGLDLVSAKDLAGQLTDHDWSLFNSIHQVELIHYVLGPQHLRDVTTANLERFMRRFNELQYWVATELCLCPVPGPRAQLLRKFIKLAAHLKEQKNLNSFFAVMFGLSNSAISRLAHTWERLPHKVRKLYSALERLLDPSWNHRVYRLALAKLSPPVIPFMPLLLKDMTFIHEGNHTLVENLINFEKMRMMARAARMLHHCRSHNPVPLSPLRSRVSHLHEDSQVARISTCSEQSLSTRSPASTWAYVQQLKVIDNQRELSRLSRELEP

[2] = molecular target: Rap guanine nucleotide exchange factor 4 (Homo sapiens, UniProt Q8WZA2); test: Inhibition of recombinant human GST-tagged EPAC2 expressed in Escherichia coli Rosetta 2(DE3) assessed as reduction in guanine nucleotide exchange activity using BODIPY-labeled GDP loaded Rap1A by fluorescence assay
Sequence of Rap guanine nucleotide exchange factor 4 (Q8WZA2 whole entry, the tested form may be a part): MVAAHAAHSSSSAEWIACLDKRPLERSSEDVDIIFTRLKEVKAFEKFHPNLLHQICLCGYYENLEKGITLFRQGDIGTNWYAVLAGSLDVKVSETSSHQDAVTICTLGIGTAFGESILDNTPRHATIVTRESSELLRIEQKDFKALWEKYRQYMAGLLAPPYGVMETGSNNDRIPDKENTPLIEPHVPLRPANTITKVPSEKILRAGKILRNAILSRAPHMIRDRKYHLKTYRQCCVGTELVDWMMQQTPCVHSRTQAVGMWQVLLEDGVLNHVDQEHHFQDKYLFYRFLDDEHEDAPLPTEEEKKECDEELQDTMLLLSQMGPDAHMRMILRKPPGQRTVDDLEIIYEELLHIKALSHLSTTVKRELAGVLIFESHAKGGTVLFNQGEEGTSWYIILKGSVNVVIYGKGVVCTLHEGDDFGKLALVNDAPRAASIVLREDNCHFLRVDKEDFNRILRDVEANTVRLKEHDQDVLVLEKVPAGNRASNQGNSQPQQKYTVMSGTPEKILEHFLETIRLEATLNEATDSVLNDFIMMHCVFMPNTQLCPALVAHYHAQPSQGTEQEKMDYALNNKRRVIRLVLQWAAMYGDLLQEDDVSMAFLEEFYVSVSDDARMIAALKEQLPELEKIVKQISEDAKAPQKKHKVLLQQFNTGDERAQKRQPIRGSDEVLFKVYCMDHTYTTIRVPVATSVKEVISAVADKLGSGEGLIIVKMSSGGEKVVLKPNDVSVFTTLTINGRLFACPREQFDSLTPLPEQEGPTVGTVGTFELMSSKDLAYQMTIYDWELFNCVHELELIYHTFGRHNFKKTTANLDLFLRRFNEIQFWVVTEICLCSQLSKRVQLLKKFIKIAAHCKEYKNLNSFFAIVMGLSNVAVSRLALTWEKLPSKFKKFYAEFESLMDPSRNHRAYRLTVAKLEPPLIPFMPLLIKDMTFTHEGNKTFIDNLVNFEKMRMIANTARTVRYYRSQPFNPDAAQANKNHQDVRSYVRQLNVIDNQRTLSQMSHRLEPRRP

[3] = molecular target: T2, Rap guanine nucleotide exchange factor 3 (Homo sapiens) (UniProt O95398); test: Inhibition of recombinant human GST-tagged EPAC1 (149 to 881 residues) expressed in Escherichia coli Rosetta 2(DE3) assessed as reduction in guanine nucleotide exchange activity at 10 uM using BODIPY-labeled GDP loaded Rap1A by fluorescence assay relative to control
T2 sequence (whole entry): T1 sequence (O95398 whole entry)
Summary of the method: (§1)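 EPAC1 was stimulated with the analog present at 10 or 50 μM. Activity was then measured as guanine nucleotide exchange factor activity toward Rap1 in a BODIPY-GDP-based assay, used as a screen.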

[4] = molecular target: T2, Rap guanine nucleotide exchange factor 3 (Homo sapiens); test: Inhibition of recombinant human GST-tagged EPAC1 (149 to 881 residues) expressed in Escherichia coli Rosetta 2(DE3) assessed as reduction in guanine nucleotide exchange activity at 50 uM using BODIPY-labeled GDP loaded Rap1A by fluorescence assay relative to control; summary of the method: as §1

Compound	IC50 [1]	IC50 [2]	inhibition [3]	inhibition [4]
C[C@@H]1CCc2c(cc(Br)c(F)c2Br)N1	–	–	Active	–
CC1CCc2c(cc(Br)c(F)c2Br)N1C=O (centres undefined)	–	–	58.1%	88.3%
CC1CCc2c(ccc(F)c2Br)N1C=O (centres undefined)	–	–	15.8%	42%
C[C@@H]1CCc2c(cc(Br)c(F)c2Br)N1C=S	17.6 µM	–	–	–
C[C@H]1CCc2c(cc(Br)c(F)c2Br)N1C=O	31.3 µM	17.1 µM	–	–
C[C@@H]1CCc2c(ccc(F)c2Br)N1C=O	–	–	Active	–
CC1CCc2c(Br)c(F)c(Br)c(Br)c2N1C=O (centres undefined)	–	–	23.6%	46%
C[C@H]1CCc2c(ccc(F)c2Br)N1C=O	–	–	Active	–
C[C@H]1CCc2c(cc(Br)c(F)c2Br)N1C=S	> 100 µM	–	–	–

Other lines, results leading:

IC50 [1]	IC50 [2]	inhibition [3]	inhibition [4]	Compound
3.3 µM	22.3 µM	–	–	C[C@@H]1CCc2c(cc(Br)c(F)c2Br)N1C=O
–	–	Active	–	C[C@H]1CCc2c(cc(Br)c(F)c2Br)N1
–	–	8.7%	26.2%	CC(=O)N1c2cc(Br)c(F)c(Br)c2CCC1C (centres undefined)
–	–	40.8%	74.1%	CC1CCc2c(cc(Br)c(F)c2Br)N1 (centres undefined)
–	–	Active	–	C[C@H]1CCc2cc(F)ccc2N1C=O
–	–	5.3%	5%	CC1CCc2cc(F)ccc2N1C=O (centres undefined)
–	–	Active	–	C[C@@H]1CCc2cc(F)ccc2N1C=O
